Test results from ChEMBL document CHEMBL4665666, “Discovery and characterization of trypanocidal cysteine protease inhibitors from the 'malaria box'” (Eur J Med Chem, 2019).
Active and inactive are the calls of the source. No cut-off for these calls is given here.

What was measured:
[1] = system: Trypanosoma brucei rhodesiense; assay: Trypanocidal activity against Trypanosoma brucei rhodesiense STI B900 assessed as reduction in parasite viability; assay type: functional, organism-based
[2] = target: Cruzipain (Trypanosoma cruzi) (UniProt P25779); assay: Inhibition of recombinant Trypanosoma cruzi cruzain at 10 uM using Z-FR-AMC as substrate preincubated for 10 mins followed by substrate addition and measured at 12 sec interval for 5 mins by fluorimetric analysis relative to control; details: time 15.0 min
Method in brief: (§1)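 Recombinant rhodesain or cruzain (1 nM) in 0.1 M sodium acetate pH 5.5, 0.01% Triton X-100, 1 mM β-mercaptoethanol. Compound at a single concentration, either without or after 10 min enzyme pre-incubation. Z-FR-AMC 2.5 µM, read at 340/440 nm every 12 s for 5 min. Inhibition is relative to DMSO, with E-64 as positive control. Done in duplicate (primary screen) or triplicate.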

[3] = target: Cruzipain (Trypanosoma cruzi) (UniProt P25779); assay: Inhibition of recombinant Trypanosoma cruzi cruzain at 100 uM preincubated for 10 mins in presence of 0.1% Triton X-100 relative to control
Method in brief: (§2)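 To test detergent sensitivity, cruzain was pre-incubated 10 min at room temperature with compound with no Triton X-100, 0.01% or 0.1% Triton X-100. Cleavage of Z-FR-AMC was then followed at pH 5.5 in acetate buffer. Percent inhibition was compared across detergent levels.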

[4] = target: Cruzipain (Trypanosoma cruzi) (UniProt P25779); assay: Inhibition of recombinant Trypanosoma cruzi cruzain at 10 uM using Z-FR-AMC as substrate and measured at 12 sec interval for 5 mins without preincubation by fluorimetric analysis relative to control; method in brief: as §1
[5] = target: Rhodesain (Trypanosoma brucei rhodesiense) (UniProt Q95PM0); assay: Inhibition of recombinant Trypanosoma brucei rhodesain expressed in Pichia pastoris at 300 uM using Z-FR-AMC as substrate preincubated for 10 mins followed by substrate addition and measured at 12 sec interval for 5 mins by fluorimetric analysis relative to control; details: time 15.0 min
Method in brief: (§3)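 Run with no pre-incubation or with 10 min enzyme-compound pre-incubation. Fluorescence read at 340/440 nm. Concentration was set by solubility under assay conditions. Inhibition is against DMSO, with E-64 as positive control; triplicate.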

[6] = target: T1, cathepsin B (Rattus norvegicus, UniProt P00787); assay: Inhibition of rat cathepsin B at 100 uM using Z-FR-AMC as substrate measured after 15 mins without preincubation by microplate reader based assay relative to control; details: probe Z-FR-AMC
Method in brief: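 Rat cathepsin B (20 nM) at 25°C in 100 mM sodium phosphate, 100 mM NaCl, 1 mM EDTA, 1 mM DTT, 0.01% CHAPS. Compound pre-incubated 0 or 5 min with enzyme; Z-FR-AMC 50 µM, ex 380/em 440 nm, monitored 15 min. Inhibition is versus 2% DMSO, with 1 µM E64 control. Two independent experiments in triplicate.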

[7] = target: Cruzipain (Trypanosoma cruzi) (UniProt P25779); assay: Inhibition of recombinant Trypanosoma cruzi cruzain at 5 uM using Z-FR-AMC as substrate and measured at 12 sec interval for 5 mins without preincubation by fluorimetric analysis relative to control
Method in brief: as §1, with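 “pre-incubation.” for “pre-incubation. Z-FR-AMC 2.5 µM, read at 340/440 nm every 12 s for 5 min.”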

[8] = target: Cruzipain (Trypanosoma cruzi) (UniProt P25779); assay: Inhibition of recombinant Trypanosoma cruzi cruzain at 300 uM using Z-FR-AMC as substrate preincubated for 10 mins followed by substrate addition and measured at 12 sec interval for 5 mins by fluorimetric analysis relative to control; details: time 15.0 min; method in brief: as §1
[9] = target: Rhodesain (Trypanosoma brucei rhodesiense) (UniProt Q95PM0); assay: Inhibition of recombinant Trypanosoma brucei rhodesain expressed in Pichia pastoris at 5 uM using Z-FR-AMC as substrate and measured at 12 sec interval for 5 mins without preincubation by fluorimetric analysis relative to control
Method in brief: as §1, with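 “pre-incubation.” for “pre-incubation. Z-FR-AMC 2.5 µM, read at 340/440 nm every 12 s for 5 min.”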

[10] = target: Rhodesain (Trypanosoma brucei rhodesiense) (UniProt Q95PM0); assay: Inhibition of recombinant Trypanosoma brucei rhodesain expressed in Pichia pastoris at 5 uM using Z-FR-AMC as substrate preincubated for 10 mins followed by substrate addition and measured at 12 sec interval for 5 mins by fluorimetric analysis relative to control; details: time 15.0 min
Method in brief: as §1, with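 “pre-incubation.” for “pre-incubation. Z-FR-AMC 2.5 µM, read at 340/440 nm every 12 s for 5 min.”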

[11] = target: cathepsin S (Homo sapiens, UniProt P25774); assay: Inhibition of recombinant human cathepsin S expressed in Escherichia coli at 100 uM using Z-VVR-AMC as substrate preincubated for 10 mins followed by substrate addition and measured after 15 mins by microplate reader based assay relative to control; details: probe Z-VVR-AMC, in the assay text read “preincubated for 5 mins” for “preincubated for 10 mins”, time 20 min
Method in brief: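 Run with or without 5 min compound–enzyme pre-incubation. AMC fluorescence at 380/460 nm over 15 min. Inhibition relative to DMSO (2% final); E64 1 µM as positive control. Two independent experiments, each in triplicate.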

[12] = target: Cruzipain (Trypanosoma cruzi) (UniProt P25779); assay: Inhibition of recombinant Trypanosoma cruzi cruzain at 100 uM preincubated for 10 mins in absence of Triton X-100 relative to control; method in brief: as §2
[13] = target: Cruzipain (Trypanosoma cruzi) (UniProt P25779); assay: Inhibition of recombinant Trypanosoma cruzi cruzain at 100 uM preincubated for 10 mins in presence of 0.01% Triton X-100 relative to control; method in brief: as §2
[14] = target: Cruzipain (Trypanosoma cruzi) (UniProt P25779); assay: Inhibition of recombinant Trypanosoma cruzi cruzain at 300 uM using Z-FR-AMC as substrate and measured at 12 sec interval for 5 mins without preincubation by fluorimetric analysis relative to control; method in brief: as §1
[15] = target: Cruzipain (Trypanosoma cruzi) (UniProt P25779); assay: Inhibition of recombinant Trypanosoma cruzi cruzain at 100 uM preincubated with enzyme for 5 mins followed by substrate addition in absence of BSA relative to control
Method in brief: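 For BSA sensitivity, compound was held 5 min with BSA (2 mg/mL in 0.001% Triton X-100), then 5 min with 1 nM cruzain, before substrate was added and activity monitored. Parallel runs omitted BSA under otherwise identical conditions.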

[16] = target: Rhodesain (Trypanosoma brucei rhodesiense) (UniProt Q95PM0); assay: Inhibition of recombinant Trypanosoma brucei rhodesain expressed in Pichia pastoris at 10 uM using Z-FR-AMC as substrate preincubated for 10 mins followed by substrate addition and measured at 12 sec interval for 5 mins by fluorimetric analysis relative to control; details: time 15.0 min; method in brief: as §1
[17] = target: T1, cathepsin B; assay: Inhibition of rat cathepsin B at 100 uM using Z-FR-AMC as substrate preincubated for 5 mins followed by substrate addition and measured after 15 mins by microplate reader based assay relative to control; details: probe Z-FR-AMC
[18] = target: Cruzipain (Trypanosoma cruzi) (UniProt P25779); assay: Inhibition of recombinant Trypanosoma cruzi cruzain at 5 uM using Z-FR-AMC as substrate preincubated for 10 mins followed by substrate addition and measured at 12 sec interval for 5 mins by fluorimetric analysis relative to control; details: time 15.0 min
Method in brief: as §1, with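 “pre-incubation.” for “pre-incubation. Z-FR-AMC 2.5 µM, read at 340/440 nm every 12 s for 5 min.”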

[19] = target: Rhodesain (Trypanosoma brucei rhodesiense) (UniProt Q95PM0); assay: Inhibition of recombinant Trypanosoma brucei rhodesain expressed in Pichia pastoris at 300 uM using Z-FR-AMC as substrate and measured at 12 sec interval for 5 mins without preincubation by fluorimetric analysis relative to control; method in brief: as §3
[20] = system: Trypanosoma cruzi; assay: Trypanocidal activity against Trypanosoma cruzi Y strain trypomastigotes infected in C57BL/6 mouse peritoneal macrophage assessed as reduction in number of trypomastigotes release at 50 uM and measured after day 3 to day 11 post-infection by Neubauer chamber method; assay type: functional, organism-based; details: time 11.0 day
Method in brief: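 Thioglycolate-elicited peritoneal macrophages from female C57BL/6 mice, 2 × 10^5/well, infected 2 h at 37°C with Y strain trypomastigotes at 5:1 (parasite:cell) and washed. They were then held with compound (3.125–50 µM) or IFN-γ 100 ng/mL. Trypomastigotes released into the supernatant were counted in a Neubauer chamber at several days after infection. Three independent experiments, each in triplicate.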

T1 sequence (P00787 whole entry): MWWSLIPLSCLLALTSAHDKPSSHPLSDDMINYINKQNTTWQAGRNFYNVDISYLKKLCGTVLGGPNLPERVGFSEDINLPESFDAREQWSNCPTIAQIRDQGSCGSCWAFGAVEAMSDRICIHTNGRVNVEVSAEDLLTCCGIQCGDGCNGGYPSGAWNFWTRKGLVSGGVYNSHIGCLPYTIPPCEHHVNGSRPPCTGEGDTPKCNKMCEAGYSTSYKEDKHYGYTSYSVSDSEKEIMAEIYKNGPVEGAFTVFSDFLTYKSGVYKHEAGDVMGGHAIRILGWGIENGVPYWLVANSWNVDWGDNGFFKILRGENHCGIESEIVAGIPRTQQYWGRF
Rhodesain (Trypanosoma brucei rhodesiense), sequence (Q95PM0 1-450): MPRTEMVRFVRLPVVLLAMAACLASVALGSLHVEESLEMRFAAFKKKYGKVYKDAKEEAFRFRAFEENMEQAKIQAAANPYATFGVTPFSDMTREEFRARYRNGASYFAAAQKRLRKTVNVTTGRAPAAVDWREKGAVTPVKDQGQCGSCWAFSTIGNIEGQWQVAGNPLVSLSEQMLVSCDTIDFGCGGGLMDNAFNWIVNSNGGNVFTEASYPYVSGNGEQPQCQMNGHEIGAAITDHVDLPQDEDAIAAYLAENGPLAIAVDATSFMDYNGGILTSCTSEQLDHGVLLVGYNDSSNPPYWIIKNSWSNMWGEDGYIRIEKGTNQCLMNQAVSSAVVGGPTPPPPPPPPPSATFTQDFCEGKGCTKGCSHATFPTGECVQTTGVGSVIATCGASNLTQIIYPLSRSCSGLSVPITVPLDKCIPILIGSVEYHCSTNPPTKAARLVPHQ
Cruzipain (Trypanosoma cruzi), sequence (P25779 123-467 limits assumed): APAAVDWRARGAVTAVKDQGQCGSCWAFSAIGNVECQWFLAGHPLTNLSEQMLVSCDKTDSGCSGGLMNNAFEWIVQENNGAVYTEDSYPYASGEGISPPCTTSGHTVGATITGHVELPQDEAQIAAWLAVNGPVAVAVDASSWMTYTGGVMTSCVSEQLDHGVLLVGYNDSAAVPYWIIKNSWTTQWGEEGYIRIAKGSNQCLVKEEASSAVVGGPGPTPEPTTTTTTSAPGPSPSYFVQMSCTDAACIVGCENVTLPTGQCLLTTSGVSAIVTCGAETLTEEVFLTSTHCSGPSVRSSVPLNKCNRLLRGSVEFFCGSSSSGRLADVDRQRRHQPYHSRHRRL
cathepsin S, sequence (P25774 whole entry): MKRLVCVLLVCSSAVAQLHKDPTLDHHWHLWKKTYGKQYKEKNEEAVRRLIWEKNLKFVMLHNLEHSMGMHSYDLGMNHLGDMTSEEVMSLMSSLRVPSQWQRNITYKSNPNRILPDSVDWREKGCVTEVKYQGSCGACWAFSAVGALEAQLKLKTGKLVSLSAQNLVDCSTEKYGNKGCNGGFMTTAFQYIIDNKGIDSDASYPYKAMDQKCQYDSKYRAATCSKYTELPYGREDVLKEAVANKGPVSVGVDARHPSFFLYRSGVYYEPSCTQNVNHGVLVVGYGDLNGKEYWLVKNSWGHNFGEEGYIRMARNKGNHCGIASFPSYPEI

`Cn1c(=O)n(C)c2cc(CNCCNc3ccnc4cc(Cl)ccc34)ccc21` gave an IC50 [1] of 400 nM, an inhibition [2] of 18% and an inhibition [3] of 56.4%. It also gave an inhibition [4] of 13%, an inhibition [5] of 71% and an inhibition at 0.25 h, 100 µM [6] of 9.9%. The inhibition [7] was 64.9%, the inhibition [8] was 80% and the inhibition [9] was 47.7%. For the same compound, the inhibition [10] was 81.4%, the inhibition at 0.25 h, 100 µM [11] was 8.4% and the inhibition [12] was 64.5%. For the same compound, the inhibition [13] was 74.8%, the inhibition [14] was 75% and the inhibition [15] was 62.1%. The inhibition [16] was 12%, the inhibition at 0.25 h, 100 µM [17] was 11.7% and the inhibition [18] was 79.7%. For the same compound, the inhibition [19] was 67% and the Activity [20] was “Active”.
Work on `Cl.Cl.Clc1cc(Br)ccc1-c1ccc(CNCC2CCNCC2)o1` yielded an IC50 [1] of 100 nM, an inhibition [2] of 15% and an inhibition [3] of 76.7%. For the same compound, the inhibition [4] was 25%, the inhibition [5] was 75% and the inhibition at 0.25 h, 100 µM [6] was 1.3%. For the same compound, the inhibition [7] was 29.1%, the inhibition [8] was 84% and the inhibition [9] was 31.3%. It also gave an inhibition [10] of 49.6%, an inhibition at 0.25 h, 100 µM [11] of 29.8% and an inhibition [12] of 96.8%. It also gave an inhibition [13] of 67.1%, an inhibition [14] of 78% and an inhibition [15] of 86.2%. The inhibition [16] was 2%, the inhibition at 0.25 h, 100 µM [17] was 3.2% and the inhibition [18] was 56.7%. For the same compound, the inhibition [19] was 96% and the Activity [20] was “Active”.
